# According to ChEMBL document CHEMBL1221252, “Novel 1H-pyrrolo[2,3-c]pyridines as acid pump antagonists (APAs)” (Bioorg Med Chem Lett, 2010):
# Target: not listed separately
# Experiment: Inhibition of pig gastric H(+)/K(+) ATPase
# Type: tissue-based, Sus scrofa, Stomach
# Conditions: not given
# How it was run: (§1)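 Ion-leaky gastric membrane vesicles enriched in H+/K+-ATPase, prepared from pig stomach. Lyophilized vesicles in 5 mM PIPES/Tris pH 6.1 preincubated 5 min with compound, then buffer with or without K+ added. ATP substrate added, 30 min at 37 °C. Stopped with colorimetric reagent; Pi read at 620 nm. Activity taken as K+-stimulated Pi production (with minus without K+); IC50 from % inhibition by Litchfield–Wilcoxon.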
row,IC50,Compound
1,735 nM,C=CCn1c(C)c(C)c2cc(C(=O)Nc3ccncc3)nc(OCc3ccc(F)cc3)c21
2,302 nM,CCCn1c(C)c(C)c2ccnc(OCc3ccc(F)cc3)c21
3,408 nM,C=CCn1c(C)c(C)c2cc(C(=O)NC3CC3)nc(OCc3ccc(F)cc3)c21
4,181 nM,Cc1c(C)n(CC2CC2)c2c(OCc3ccc(F)cc3)nccc12
5,187 nM,Cc1c(C)n(Cc2ccccc2)c2c(OCc3ccc(Cl)cc3)nccc12
6,28 nM,Cc1c(C)n(Cc2ccccc2)c2c(OCc3ccc(F)cc3)nc(C(=O)N(C)C)cc12
7,125 nM,C=CCn1c(C)c(C)c2ccnc(OCc3ccc(F)cc3)c21
8,173 nM,Cc1c(C)n(CC2OCCO2)c2c(OCc3ccc(F)cc3)nccc12
9,29 nM,Cc1c(C)n(Cc2ccccc2)c2c(OCc3ccc(F)cc3)nc(C(=O)N3CCOCC3)cc12
10,205 nM,Cc1c(C)n(CC(C)C)c2c(OCc3ccc(Cl)cc3)nccc12
11,738 nM,Cc1c(C)n(Cc2ccccc2)c2c(OCc3ccc(F)cc3)nc(C(=O)NC3CC3)cc12
12,196 nM,Cc1c(C)n(CC(C)C)c2c(OCc3ccc(F)cc3)nccc12

# Organism: Sus scrofa
# Experiment: Inhibition of pig gastric H(+)/K(+) ATPase at 4 uM
# Type: tissue-based
# Conditions: Stomach
# How it was run: as §1
row,inhibition,Compound
1,78.4%,C=CCn1c(C)c(C)c2cc(C(=O)NC)nc(OCc3ccc(F)cc3)c21
2,60.3%,Cc1[nH]c2c(OCc3ccc(F)cc3)nccc2c1C
3,32.1%,Cc1[nH]c2c(OCc3ccccc3F)nccc2c1C
4,80.3%,C=CCn1c(C)c(C)c2cc(C(N)=O)nc(OCc3ccc(F)cc3)c21
5,50.9%,Cc1[nH]c2c(OCc3ccccc3)nccc2c1C
6,16.1%,Cc1c(C)n(Cc2ccccc2)c2c(OCc3ccc(F)cc3)nc(C(N)=O)cc12

# Organism: Sus scrofa
# Experiment: Inhibition of pig gastric H(+)/K(+) ATPase at 1 uM
# Type: tissue-based
# Conditions: Stomach
# How it was run: as §1
row,inhibition,Compound
1,39.4%,CNC(=O)c1cc2c(C)c(C)n(Cc3ccccc3)c2c(OCc2ccc(F)cc2)n1
